≈ marks a conversion by molar mass, not a printed value.
How the values were obtained:
[1] = Intrinsic clearance in human liver microsomes; type: ADME, Microsome; conditions: read-out: CLH
[2] = AUC in rat at 20 mg/kg, po; type: ADME, organism-based; set-up: dose 20 mg/kg, route oral; conditions: plasma
In short: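 Female CD rats were dosed orally at 20 mg/kg, with a separate 5 mg/kg IV arm. Exposure (AUC) was taken from the plasma profile after the oral dose.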

[3] = Oral bioavailability in rat at 20 mg/kg; type: ADME, organism-based; conditions: in vivo
In short: (§1)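 Rat PK used a 5 mg/kg intravenous dose and a 20 mg/kg oral dose.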

[4] = Intrinsic clearance in rat liver microsomes; type: ADME, Microsome; conditions: read-out: CLH
[5] = Solubility of the compound at pH 7; type: physicochemical; conditions: buffer
[6] = Volume of distribution at steady state in rat at 5 mg/kg, iv; type: ADME, organism-based; set-up: dose 5 mg/kg, route intravenous; conditions: in vivo, read-out: Vdss; in short: as §1
[7] = Clearance in rat at 5 mg/kg, iv; type: ADME, organism-based; set-up: dose 5 mg/kg, route intravenous; conditions: in vivo
In short: (§2)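 Female CD rats received 5 mg/kg IV (20 mg/kg PO arm). Female CD1 mice received 5 mg/kg IV (10 mg/kg PO arm). Male and female beagles and male cynomolgus monkeys each received 1 mg/kg IV (2 mg/kg PO arm). Clearance and half-life were derived from plasma concentration–time profiles after the IV dose.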

[8] = Apparent permeability from apical to basal side of human Caco2 cells; type: ADME, cell-based; conditions: Caco-2
[9] = Aqueous solubility of the compound; type: physicochemical
[10] = Apparent permeability from basal to apical side of human Caco2 cells; type: ADME, cell-based; conditions: Caco-2
[11] = Volume of distribution at steady state in beagle dog at 1 mg/kg, iv; type: ADME, organism-based, Canis lupus familiaris; set-up: dose 1 mg/kg, route intravenous; conditions: in vivo, read-out: Vdss
In short: (§3)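 Male and female beagle dogs were dosed at 1 mg/kg IV and 2 mg/kg PO.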

[12] = Oral bioavailability in CD1 mouse at 10 mg/kg; type: ADME, organism-based; conditions: in vivo
In short: (§4)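 Female CD1 mice were dosed at 5 mg/kg IV and 10 mg/kg PO.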

[13] = Volume of distribution at steady state in CD rat at 5 mg/kg, iv; type: ADME, organism-based; set-up: dose 5 mg/kg, route intravenous; conditions: in vivo, read-out: Vdss
In short: (§5)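 Female CD rats were dosed at 5 mg/kg IV and 20 mg/kg PO.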

[14] = Oral bioavailability in cynomolgus monkey at 2 mg/kg; type: ADME, organism-based, Macaca fascicularis; conditions: in vivo
In short: (§6)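 Male cynomolgus monkeys were dosed at 1 mg/kg IV and 2 mg/kg PO.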

[15] = Clearance in CD1 mouse at 5 mg/kg, iv; type: ADME, organism-based; set-up: dose 5 mg/kg, route intravenous; conditions: in vivo; in short: as §2
[16] = tested on: Plasma; assay: Plasma concentration in nu/nu mouse xenografted with human A2780 cells at 100 mg/kg, po; type: ADME, organism-based; set-up: dose 100 mg/kg, route oral; conditions: in vivo
In short: (§7)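 A2780 tumor-bearing mice were given oral doses (3, 10, 60 and 100 mg/kg were examined). Tumor AKT Ser473 phosphorylation and plasma exposure were measured, with the 10 h time point sampled.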

[17] = Drug uptake in tumor in nu/nu mouse xenografted with human A2780 cells at 60 mg/kg, po; type: ADME, organism-based, Neoplasm; set-up: dose 60 mg/kg, route oral; conditions: in vivo, read-out: Drug uptake
In short: (§8)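 A2780 tumor-bearing mice received a single oral dose. Tumors and plasma were sampled at 10 h. Tumor pAKT Ser473 was assessed for target modulation, and compound concentrations were measured in plasma and tumor.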

[18] = Oral bioavailability in CD rat at 20 mg/kg; type: ADME, organism-based; conditions: in vivo; in short: as §5
[19] = Drug uptake in tumor in nu/nu mouse xenografted with human A2780 cells at 100 mg/kg, po; type: ADME, organism-based, Neoplasm; set-up: dose 100 mg/kg, route oral; conditions: in vivo, read-out: Drug uptake; in short: as §8
[20] = Lipophilicity, log D at pH 7.4; type: physicochemical; conditions: buffer
[21] = Clearance in cynomolgus monkey at 1 mg/kg, iv; type: ADME, organism-based, Macaca fascicularis; set-up: dose 1 mg/kg, route intravenous; conditions: in vivo; in short: as §2
[22] = Half life in CD1 mouse at 5 mg/kg, iv; type: ADME, organism-based; set-up: dose 5 mg/kg, route intravenous; conditions: in vivo; in short: as §2
[23] = Volume of distribution at steady state in CD1 mouse at 5 mg/kg, iv; type: ADME, organism-based; set-up: dose 5 mg/kg, route intravenous; conditions: in vivo, read-out: Vdss; in short: as §4
[24] = Volume of distribution at steady state in cynomolgus monkey at 1 mg/kg, iv; type: ADME, organism-based, Macaca fascicularis; set-up: dose 1 mg/kg, route intravenous; conditions: in vivo, read-out: Vdss; in short: as §6
[25] = Clearance in beagle dog at 1 mg/kg, iv; type: ADME, organism-based, Canis lupus familiaris; set-up: dose 1 mg/kg, route intravenous; conditions: in vivo; in short: as §2
[26] = Half life in CD rat at 5 mg/kg, iv; type: ADME, organism-based; set-up: dose 5 mg/kg, route intravenous; conditions: in vivo; in short: as §2
[27] = Dissociation constant, pKa of the compound; type: physicochemical
[28] = Half life in beagle dog at 1 mg/kg, iv; type: ADME, organism-based, Canis lupus familiaris; set-up: dose 1 mg/kg, route intravenous; conditions: in vivo; in short: as §2
[29] = tested on: Plasma; assay: Plasma concentration in nu/nu mouse xenografted with human A2780 cells at 60 mg/kg, po; type: ADME, organism-based; set-up: dose 60 mg/kg, route oral; conditions: in vivo; in short: as §7
[30] = Half life in cynomolgus monkey at 1 mg/kg, iv; type: ADME, organism-based, Macaca fascicularis; set-up: dose 1 mg/kg, route intravenous; conditions: in vivo; in short: as §2
[31] = Clearance in CD rat at 5 mg/kg, iv; type: ADME, organism-based; set-up: dose 5 mg/kg, route intravenous; conditions: in vivo; in short: as §2
[32] = Oral bioavailability in beagle dog at 2 mg/kg; type: ADME, organism-based, Canis lupus familiaris; conditions: in vivo; in short: as §3
[33] = AUC in rat at 10 mg/kg, po; type: ADME, organism-based; set-up: dose 10 mg/kg, route oral; conditions: plasma
[34] = Oral bioavailability in rat at 10 mg/kg; type: ADME, organism-based; conditions: in vivo
In short: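 Rat PK used a 5 mg/kg intravenous dose and a 10 mg/kg oral dose.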

SMILES: Nc1ncc(-c2cc(N3CCOCC3)nc(N3CCOCC3)n2)c(=O)[nH]1
- microsomal CLint [1]: ≤ 9 µL/min/mg
- AUC [2]: 24 µM·h
- bioavailability [3]: 56%
- microsomal CLint [4]: ≤ 9 µL/min/mg
- solubility [5]: 22 µM (≈ 7.91 µg/mL)
- Vd [6]: 2.8 L/kg
- clearance [7]: 24 mL/min/kg

SMILES: Nc1cc(C(F)(F)F)c(-c2cc(Nc3cnc4ccccc4c3)nc(N3CCOCC3)n2)cn1
- AUC [2]: 114 µM·h
- Papp A→B [8]: 1.56 ×10⁻⁶ cm/s
- solubility [9]: 0.3 µg/mL (≈ 0.642 µM)
- Papp B→A [10]: 2.15 ×10⁻⁶ cm/s
- Vd [6]: 2.6 L/kg
- clearance [7]: 8 mL/min/kg

SMILES: Nc1ncc(-c2cc(N3CCOCC3)nc(N3CCOCC3)n2)cn1
- microsomal CLint [1]: ≤ 9 µL/min/mg
- microsomal CLint [4]: ≤ 9 µL/min/mg
- solubility [5]: 25 µM (≈ 8.58 µg/mL)

SMILES: Nc1cc(Cl)c(-c2cc(N3CCOCC3)nc(N3CCOCC3)n2)cn1
- microsomal CLint [1]: ≤ 9 µL/min/mg
- AUC [2]: 29 µM·h
- bioavailability [3]: 69%
- microsomal CLint [4]: ≤ 9 µL/min/mg
- solubility [5]: 45 µM (≈ 17 µg/mL)
- Vd [6]: 1.11 L/kg
- clearance [7]: 22 mL/min/kg

SMILES: Nc1cc(C(F)(F)F)c(-c2cc(N3CCOCC3)nc(N3CCOCC3)n2)cn1 [BUPARLISIB]
- Vd [11]: 3.1 L/kg
- bioavailability [12]: 71%
- Vd [13]: 3.1 L/kg
- microsomal CLint [1]: ≤ 9 µL/min/mg
- AUC [2]: 178 µM·h
- bioavailability [14]: 44%
- clearance [15]: 11 mL/min/kg
- concentration [16]: 2000 nM
- concentration [17]: 2000 nM
- bioavailability [18]: 50%
- concentration [19]: 2000 nM
- logD [20]: 2.9
- clearance [21]: 13 mL/min/kg
- half-life [22]: 96 min
- Vd [23]: 1.4 L/kg
- Vd [24]: 3.1 L/kg
- bioavailability [3]: 50%
- microsomal CLint [4]: ≤ 9 µL/min/mg
- solubility [5]: 132 µM (≈ 54.2 µg/mL)
- clearance [25]: 7.3 mL/min/kg
- half-life [26]: 660 min
- pKa [27]: 5.1
- half-life [28]: 396 min
- concentration [29]: 2000 nM
- half-life [30]: 216 min
- Vd [6]: 3.1 L/kg
- clearance [7]: 3 mL/min/kg
- clearance [31]: 3 mL/min/kg
- bioavailability [32]: > 100%

SMILES: N#Cc1cc(N)ncc1-c1cc(N2CCOCC2)nc(N2CCOCC2)n1
- microsomal CLint [1]: ≤ 9 µL/min/mg
- AUC [2]: 86 µM·h
- bioavailability [3]: 98%
- microsomal CLint [4]: ≤ 9 µL/min/mg
- solubility [5]: 11 µM (≈ 4.04 µg/mL)
- Vd [6]: 1.6 L/kg
- clearance [7]: 11 mL/min/kg

SMILES: Nc1ncc(-c2cc(N3CCOCC3)nc(N3CCOCC3)n2)c(C(F)(F)F)n1
- microsomal CLint [1]: ≤ 9 µL/min/mg
- AUC [2]: 62 µM·h
- bioavailability [3]: 83%
- microsomal CLint [4]: ≤ 9 µL/min/mg
- solubility [5]: 61 µM (≈ 25.1 µg/mL)
- Vd [6]: 2.1 L/kg
- clearance [7]: 11 mL/min/kg

SMILES: Nc1ncc(-c2cc(N3CCOCC3)nc(N3CCOCC3)n2)c(N)n1
- microsomal CLint [1]: ≤ 9 µL/min/mg
- AUC [33]: 64 µM·h
- bioavailability [34]: 68%
- microsomal CLint [4]: ≤ 9 µL/min/mg
- solubility [5]: 8 µM (≈ 2.87 µg/mL)
- Vd [6]: 4.5 L/kg
- clearance [7]: 9 mL/min/kg

SMILES: Nc1ncc(-c2cc(Nc3cnc4ccccc4c3)nc(N3CCOCC3)n2)cn1
- AUC [2]: 7 µM·h

SMILES: Nc1ncc(-c2cc(Nc3cnc4ccccc4c3)nc(N3CCOCC3)n2)c(C(F)(F)F)n1
- AUC [2]: 26 µM·h
- Vd [6]: 2.8 L/kg
- clearance [7]: 11 mL/min/kg
